Reference: article PMC10795791 (Journal of Enzyme Inhibition and Medicinal Chemistry, 2024)

Tests used:
[1] = system: liver cancer cell line (HepG-2); assay: MTT anticancer activity, HepG-2; type: cell-based; conditions: Homo sapiens, HepG2, 72 h, read-out: HepG-2 IC50
Procedure, shortened: (§1)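 ATCC-sourced cancer cell lines were used: HepG-2 liver, NFS-60 myeloid leukaemia and PC-3 prostate. Cells were incubated with test compound for 72 h, viability was measured by MTT, and IC50 was derived. Doxorubicin served as reference drug. Results are mean ± SEM; significance was by Tukey post hoc ANOVA.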

[2] = system: colon cancer cells (Caco-2); assay: MTT anticancer activity, Caco-2; type: cell-based, human; conditions: Homo sapiens, Caco-2, 72 h, read-out: Caco-2 IC50
Procedure, shortened: (§2)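 ATCC-sourced Caco-2 colon cancer cells were exposed to test compound for 72 h. Viability was read by microculture MTT, with doxorubicin as reference, and IC50 was derived. Normal human lung fibroblasts (Wi-38) were run in the same 72 h MTT format to obtain IC50 and EC100 for selectivity. Results are mean ± SEM.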

[3] = system: prostate cancer cell line (PC-3); assay: MTT anticancer activity, PC-3; type: cell-based; conditions: Homo sapiens, 72 h, read-out: PC-3 IC50
Procedure, shortened: as §1

[4] = system: myeloid leukaemia cell line (NFS-60); assay: MTT anticancer activity, NFS-60; type: cell-based; conditions: NFS-60, 72 h, read-out: NFS-60 IC50
Procedure, shortened: as §1

PIM-1 kinase [5] = biological target: T1, PIM-1 kinase (Homo sapiens, UniProt P11309); assay: In vitro PIM-1 kinase inhibition; type: biochemical; conditions: from pIC50 and molecular size
T1 sequence (P11309 whole entry): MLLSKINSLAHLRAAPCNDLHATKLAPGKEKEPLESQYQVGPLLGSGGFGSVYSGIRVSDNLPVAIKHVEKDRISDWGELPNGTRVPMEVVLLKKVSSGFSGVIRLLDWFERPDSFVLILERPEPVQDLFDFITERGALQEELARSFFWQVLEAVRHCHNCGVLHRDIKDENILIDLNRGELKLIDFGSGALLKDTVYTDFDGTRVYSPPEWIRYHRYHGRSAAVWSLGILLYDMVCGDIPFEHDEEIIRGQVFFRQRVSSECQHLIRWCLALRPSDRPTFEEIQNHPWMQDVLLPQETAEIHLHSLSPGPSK

PIM-1 kinase [6] = biological target: T1, PIM-1 kinase; type: biochemical; conditions: Lineweaver-Burk double-reciprocal plot; for mode of PIM-1 kinase inhibition: in the presence of ATP; for Km change / Vmax change: versus control
[7] = MTT anticancer activity, Caco-2; type: cell-based, human; conditions: human, Caco-2, Caco-2 SI (selectivity index), Wi-38 EC50 divided by Caco-2 IC50
Procedure, shortened: as §2

Row | Compound | IC50 [1] [nM] | IC50 [2] [nM] | IC50 [3] [nM] | IC50 [4] [nM] | LE (ligand efficiency), PIM-1 kinase (PIM-1 kinase [5]) | mode of PIM-1 kinase inhibition (PIM-1 kinase [6]) | Km change (PIM-1 kinase [6]) | Vmax change (PIM-1 kinase [6]) | selectivity ratio at 72 h [7]
1 | CCOc1nc(-c2cccc(O)c2)cc(-c2cc3cc(Cl)ccc3nc2N2CCOCC2)c1C#N [Compound 4b, 4-(6-Chloro-2-morpholin-4-yl-quinolin-3-yl)-2-ethoxy-6-(3-hydroxyphenyl)pyridine-3-carbonitrile] | 59 | – | – | – | – | – | – | – | –
2 | CCOc1nc(-c2cccc(O)c2)cc(-c2cc3cc(OC)ccc3nc2N2CCOCC2)c1C#N [Compound 4c, 2-Ethoxy-6-(3-hydroxyphenyl)-4-(6-methoxy-2-morpholin-4-yl-quinolin-3-yl)pyridine-3-carbonitrile] | 13.2 | 7 | 5 | 6 | ~0.3 | both ATP competitive and non-competitive inhibitors | increase | reduced | –
3 | CCCOc1nc(-c2cccc(O)c2)cc(-c2cc3cc(OC)ccc3nc2N2CCOCC2)c1C#N [Compound 4f, 6-(3-Hydroxyphenyl)-4-(6-methoxy-2-morpholin-4-yl-quinolin-3-yl)-2-propoxypyridine-3-carbonitrile] | 16.4 | – | – | – | ~0.3 | both ATP competitive and non-competitive inhibitors | increase | reduced | ≥ 1.6
4 | Nc1n[nH]c2nc(-c3cccc(O)c3)cc(-c3cc4ccccc4nc3N3CCOCC3)c12 [Compound 6a, 3-(3-Amino-4-(2-morpholin-4-yl-quinolin-3-yl)-1H-pyrazolo[3,4-b]pyridin-6-yl)phenol] | 66.7 | – | – | – | – | – | – | – | –
